One data set has as its system NS1-pYES yeast strain. Briefly: Yeast-based NS1 assay: reversal of NS1-induced slow-growth phenotype. Format: cell-based. The note with it: for restoration of yeast growth (reversal of slow growth phenotype): NS1-pYES strain, 50 μM, 22, 42 and 60 h.
Data set [1] in a line: in vitro. The note with it: dog.
Data set [2] is described as follows: Mouse liver microsomal stability. (Liver microsomes are vesicles of endoplasmic reticulum, rich in cytochrome P450 enzymes.)
Data set [3] relates to A/PR/8/34 strain of influenza A virus (H1N1). Format: cell-based.
Data set [4] deals with Influenza A virus H5N1, Influenza A/Vietnam/1203/2004 × A/PR/8/34 (recombinant H5N1). In words: microbe, parasite or virus in culture. Format: cell-based. The note with it: H5N1|PR/8, MDCK.
A further data set has as its system IFN-β mRNA. Briefly: RT-PCR analysis of IFN-β mRNA in MDCK cells. Format: cell-based. The note with it: MDCK infected with A/PR/8/34, MOI 2, 20 μM, 6 h. In short, it runs like this:
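MDCK cells infected with influenza A/PR/8/34 (MOI 2) and incubated with test compound (20 μM) for 6 h, then harvested. IFN-β mRNA detected by RT-PCR, with β-actin mRNA as reference. Poly(I:C)-induced cells were the positive control for IFN-β induction and RT-PCR. Uninfected cells received the same drug treatment and RT-PCR in parallel.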

Data set [5] has as its system Influenza A virus H1N1, Influenza A/California/7/2009. Format: cell-based.
For data set [6] the following is noted: microsomes; for Mouse Liver Microsomal Stability (% remaining) 0 min: 0 h; for Mouse Liver Microsomal Stability (% remaining) 15 min: 0.25 h; for Mouse Liver Microsomal Stability (% remaining) 30 min: 0.5 h.
The subject of a further data set is Caco-2 monolayer. The note with it: human, Caco-2, 2 h.
A short description of data set [7]: in vitro. To be noted: human, Caco-2, Efflux Ratio.

Each structure is given as a SMILES string. “Also recorded” adds a separate entry of the source. Where two headings read alike, the source gives them in different places. Marks after values point to notes of the source that are not given here.

On to `COc1cc(-c2ccnc3c2c(C)nn3-c2cccc(C(F)(F)F)c2)ccc1O` [Compound 33], for which the “restoration of yeast growth (reversal of slow growth phenotype)” value (“restoration of yeast growth” for short) in the data set on NS1-pYES yeast strain is recorded as “show the same behavior”. Besides, in the data set “in vitro [1]”, the CC50 stood at 24.5 µM. In addition, the “Mouse Liver Microsomal Stability (% remaining) 0 min” value in data set [2] (0 min) turned out to be 100 % remaining. Moreover, the “Mouse Liver Microsomal Stability (% remaining) 15 min” value in data set [2] (15 min) worked out at 25 % remaining. For the same compound, the “Mouse Liver Microsomal Stability (% remaining) 30 min” value in data set [2] (30 min) is 16 % remaining.

One may read the EC50 as the concentration giving half of the maximal effect. Regarding `COc1cc(-c2c(C#N)c(N)nc3c2c(C)nn3-c2ccc(F)cc2)ccc1O` [Compound 10], the “restoration of yeast growth” value in the data set on NS1-pYES yeast strain is recorded as “show the same behavior”. Besides, the “dose response in the TCID50 assay” value in [3] is “successfully decreased viral titer with increasing concentration”. The EC50 in data set [4] was 3.6 µM. In addition, in “in vitro [1]”, the CC50 turned out to be 24.7 µM. Also, in the data set on IFN-β mRNA, the “restoration of IFN-β mRNA levels in infected cells” value (from here on “restoration of IFN-β mRNA levels”) is recorded as “significantly restored IFN-β mRNA levels”. Moreover, the EC50 entry in data set [5] is “single digit micromolar”. In data set [6], the “Mouse Liver Microsomal Stability (% remaining) 0 min” value was 100 % remaining, the “Mouse Liver Microsomal Stability (% remaining) 15 min” value is given as 74 % remaining and the “Mouse Liver Microsomal Stability (% remaining) 30 min” value amounted to 60 % remaining.

Take `NC(=O)c1ncn([C@@H]2O[C@H](CO)[C@@H](O)[C@H]2O)n1` [Ribavirin, reference compound]: the EC50 in [4] is 32.2 µM.

The term efflux ratio denotes a quotient of directional permeabilities that is used to spot active efflux. For the compound `COc1cc(-c2ccnc3c2c(C)nn3-c2ccc(C(F)(F)F)cc2)ccc1O` [Compound 32], in the data set with NS1-pYES yeast strain (50 μM), the “acute toxicity in yeast assay” value is given as “does not display acute toxicity”. For the same compound, the “restoration of yeast growth” value in the data set on NS1-pYES yeast strain is given as “reversal of the slow growth phenotype; also recorded: reversed”. In the data set with Caco-2 monolayer, the “Efflux Ratio” value is reported as 1.20^b. In addition, in data set [3], the “dose response in the TCID50 assay” value was “successfully decreased viral titer with increasing concentration”, the “selectivity index (SI)” value is given as “greater than 100 fold” and the “viral suppression (TCID50)” value worked out at 3 log units. The efflux ratio at 2 h in the data set “in vitro [7]” was 2.29. In “in vitro [1]”, this compound yielded a CC50 of 19.8 µM. For the same compound, the “Cytotoxicity towards host MDCK cells” value with MDCK cells (dog) was “did not affect cell viability at 5, 10, 50 and 100 μM”. The “restoration of IFN-β mRNA levels” value in the data set on IFN-β mRNA is on record as “significantly restored IFN-β mRNA levels”. For the same compound, the “restoration of IFN-β mRNA levels” value with IFN-β mRNA (listed as C00006) is listed as “Restores IFN-β mRNA levels”. Moreover, in data set [5], the 50% effective concentration (EC50) entry was “sub-micromolar”. For the same compound, in [6], the “Mouse Liver Microsomal Stability (% remaining) 0 min” value is listed as 100 % remaining, the “Mouse Liver Microsomal Stability (% remaining) 15 min” value came to 66 % remaining and the “Mouse Liver Microsomal Stability (% remaining) 30 min” value is on record as 45 % remaining.

On to `Cc1ccc(-n2nc(C)c3c(-c4ccc(O)c(O)c4)c(C#N)c(N)nc32)cc1C` [Compound 4], for which the “restoration of yeast growth” value in the data set with NS1-pYES yeast strain is on record as “show the same behavior”. Further, the “dose response in the TCID50 assay” value in [3] was “successfully decreased viral titer with increasing concentration”. For the same compound, in the data set “in vitro [1]”, the CC50 came out at 24.5 µM. Moreover, the “restoration of IFN-β mRNA levels” value in the data set with IFN-β mRNA is “significantly restored IFN-β mRNA levels”. Also, in data set [5], the EC50 result is reported as “single digit micromolar”. In data set [6], the “Mouse Liver Microsomal Stability (% remaining) 0 min” value is 100 % remaining, the “Mouse Liver Microsomal Stability (% remaining) 15 min” value was determined as 78 % remaining and the “Mouse Liver Microsomal Stability (% remaining) 30 min” value stood at 64 % remaining.

For the compound `Cc1nn(-c2ccc(Cl)cc2)c2nc(N)c(C#N)c(-c3ccc(O)c(O)c3)c12` [Compound 6], in the data set with NS1-pYES yeast strain, the “restoration of yeast growth” value is recorded as “show the same behavior”. In addition, the “dose response in the TCID50 assay” value in data set [3] is recorded as “successfully decreased viral titer with increasing concentration”. The efflux ratio at 2 h in the data set “in vitro [7]” was 7.78. This compound gave a CC50 in the data set “in vitro [1]” of 24.5 µM. Besides, the “restoration of IFN-β mRNA levels” value in the data set with IFN-β mRNA was “significantly restored IFN-β mRNA levels”. Moreover, in data set [6], the “Mouse Liver Microsomal Stability (% remaining) 0 min” value came out at 100 % remaining, the “Mouse Liver Microsomal Stability (% remaining) 15 min” value came to 93 % remaining and the “Mouse Liver Microsomal Stability (% remaining) 30 min” value is 90 % remaining.

Take `COc1cccc(-c2ccnc3c2c(C)nn3-c2ccc(F)cc2)c1` [Compound 37]: in the data set on MDCK cells, the “Cytotoxicity towards host MDCK cells” value was “exhibited cytotoxicity”.

In the case of `CCOc1cc(-c2c(C#N)c(O)nc3c2c(C)nn3-c2ccc(F)cc2)ccc1O` [Compound 1], the EC50 in data set [4] was 28.5 µM; in data set [5], “single digit micromolar”. For the same compound, the “Cytotoxicity towards host MDCK cells” value in the data set with MDCK cells was “without toxicity”.

The values are drawn from article PMC8290212 (Bioorganic & medicinal chemistry letters, 2019).
